Assay results taken from ChEMBL document CHEMBL1909531, “Mitochondrial respiration inhibitors suppress protein translation and hypoxic signaling via the hyperphosphorylation and inactivation of translation initiation factor eIF2α and elongation factor eEF2” (J Nat Prod, 2011).
Calls of active or inactive are those of the source. No cut-off for these calls is given here.

Legend:
[1] = target: Serine/threonine-protein kinase mTOR (Homo sapiens) (UniProt P42345); assay: Inhibition of mTOR in human MDA-MB-231 cells assessed as eIF2alpha hyperphosphorylation on Ser 51 at 1 to 10 uM after 30 mins by Western blotting; format: cell-based
In short: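 Cells seeded at 0.8 × 10^6 per well, exposed 30 min at 37 °C, 5% CO2, in DMEM/F12 with 5% FBS. Lysed in modified RIPA (pH 7.6) with protease and phosphatase inhibitors; 40 µg protein run on 4–20% gels, nitrocellulose transfer. Phospho-specific and total eIF2α/eEF2 primaries at 1:1,000, HRP anti-rabbit at 1:2000, chemiluminescence on film.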

[2] = target: T1, Hypoxia inducible factors; HIF-1-alpha, HIF-2-alpha (Homo sapiens, UniProt Q16665+Q99814); assay: Inhibition of HIF1-mediated induction of cellular VEGF protein in human T47D cells at 3 uM after 16 hrs by ELISA under normoxic condition; format: cell-based
[3] = target: Serine/threonine-protein kinase mTOR (Homo sapiens) (UniProt P42345); assay: Inhibition of mTOR-mediated 4E-BP1 phosphorylation on Thr 37/46 in human T47D cells at 1 to 10 uM after 30 mins by Western blotting; format: cell-based
[4] = target: Serine/threonine-protein kinase mTOR (Homo sapiens) (UniProt P42345); assay: Inhibition of mTOR-mediated rpS6 phosphorylation on Ser 235/236 in human T47D cells at 1 to 10 uM after 30 mins by Western blotting; format: cell-based
[5] = system: T47D; assay: Inhibition of HIF1alpha protein accumulation under hypoxic condition in human T47D cells at 3 uM after 4 hrs by Western blot analysis; format: functional, cell-based
[6] = system: T47D; assay: Inhibition of cellular respiration in human T47D cells at 0.3 uM in presence of complex 4 substrate TMPD/ascorbate; format: functional, cell-based
[7] = system: T47D; assay: Antiproliferative activity against human T47D cells assessed as cell viability at 1 uM after 72 hrs by SRB assay; format: functional; details: read-out: Activity
In short: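 T47D cells treated for 72 h in parallel with the HPLC ATP time course; viability measured by sulforhodamine B, in which cells are fixed directly in the wells without aspiration or washing, so loosely attached cells are kept.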

[8] = target: T1, Hypoxia inducible factors; HIF-1-alpha, HIF-2-alpha; assay: Inhibition of HIF1-mediated induction of secreted VEGF protein in human T47D cells at 3 uM after 16 hrs by ELISA under normoxic condition; format: cell-based
[9] = system: T47D; assay: Ratio of IC50 for 1, 10-phenanthroline-induced HIF1 activation in human T47D cells to IC50 for hypoxia-induced HIF1 activation in human T47D cells; format: cell-based
[10] = target: T1, Hypoxia inducible factors; HIF-1-alpha, HIF-2-alpha; assay: Inhibition of HIF1-mediated induction of VEGF mRNA expression in hypoxia-stimulated human T47D cells at 0.3 to 3 uM after 16 hrs by RT-PCR analysis; format: cell-based
[11] = target: T1, Hypoxia inducible factors; HIF-1-alpha, HIF-2-alpha; assay: Inhibition of HIF1-mediated induction of Glut-1 mRNA expression in human T47D cells at 3 uM after 16 hrs by RT-PCR analysis under normoxic condition; format: cell-based
[12] = target: Serine/threonine-protein kinase mTOR (Homo sapiens) (UniProt P42345); assay: Inhibition of mTORC1-mediated eIF4E phosphorylation on Ser 209 in human T47D cells at 1 to 10 uM after 30 mins by Western blotting; format: cell-based

Activity [1]: Dose-dependent effect | inhibition [2]: inactive | inhibition [3]: inactive | inhibition [4]: inactive | inhibition [8]: inactive | inhibition [10]: Active | inhibition [11]: inactive | inhibition [12]: inactive
SMILES: CC(C)CC(=O)O[C@@H]1CC[C@]2(C)[C@H]3CC[C@]45C[C@]4(CC[C@@H]5[C@@H]4C[C@H]([C@@H]5OC5(C)C)OC4O)[C@]3(C)[C@H](O)C[C@H]2C1(C)C (some centres not stated) [SKIMMIAREPIN A]
inhibition [5]: Active | inhibition [6]: inactive | viability at 1 µM [7]: 50% | Ratio IC50 [9]: 80
